Experiments:
Cannabinoid receptor 2 [1] = biological target: T1, Cannabinoid receptor 2 (Homo sapiens, UniProt P34972); assay: Binding affinity to CB2 receptor
Cannabinoid receptor 2 [2] = biological target: T1, Cannabinoid receptor 2; assay: Displacement of [3H]CP-55940 from human CB2 receptor expressed in human U87 cells after 1 hr by scintillation counting; assay type: cell-based, U-87MG ATCC
Method in brief: (§1)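 Membranes from lentivirally transduced U87 glioblastoma cells stably expressing hCB1 or hCB2, sorted on an mKateS158A co-reporter. Cells at 80–90% confluence were homogenised in 50 mM Tris-HCl, 5 mM MgCl2, 2.5 mM EDTA, pH 7.4. Aliquots of 30–50 μg protein were incubated 1 h at 4°C with 2.8 nM [3H]CP-55,940 plus graded compound concentrations, then GF/C-filtered. Ki was derived from the competition curves.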

Homo sapiens = organism: Homo sapiens; assay: Selectivity ratio of Ki for human CB1 receptor to Ki for human CB2 receptor
Cannabinoid receptor 1 [3] = biological target: T2, Cannabinoid receptor 1 (Homo sapiens, UniProt P21554); assay: Displacement of [3H]CP-55940 from human CB1 receptor expressed in human U87 cells after 1 hr by scintillation counting; assay type: cell-based, U-87MG ATCC; method in brief: as §1
T2 sequence (P21554 whole entry): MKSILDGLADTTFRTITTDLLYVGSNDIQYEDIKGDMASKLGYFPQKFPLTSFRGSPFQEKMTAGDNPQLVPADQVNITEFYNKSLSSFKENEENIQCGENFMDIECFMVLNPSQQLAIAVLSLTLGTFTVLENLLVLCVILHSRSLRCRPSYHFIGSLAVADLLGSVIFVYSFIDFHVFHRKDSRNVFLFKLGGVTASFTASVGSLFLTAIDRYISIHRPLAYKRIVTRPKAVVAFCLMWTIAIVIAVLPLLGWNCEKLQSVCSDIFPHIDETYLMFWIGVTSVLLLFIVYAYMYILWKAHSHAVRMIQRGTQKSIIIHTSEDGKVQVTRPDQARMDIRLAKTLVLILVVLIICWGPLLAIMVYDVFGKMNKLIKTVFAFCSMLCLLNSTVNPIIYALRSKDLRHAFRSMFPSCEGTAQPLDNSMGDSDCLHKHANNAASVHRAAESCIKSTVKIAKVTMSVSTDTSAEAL

[4] = Selectivity ratio of Ki for CB1 receptor to Ki for CB2 receptor
Cannabinoid receptor 1 [5] = biological target: T2, Cannabinoid receptor 1; assay: Binding affinity to CB1 receptor

T1 sequence (P34972 whole entry): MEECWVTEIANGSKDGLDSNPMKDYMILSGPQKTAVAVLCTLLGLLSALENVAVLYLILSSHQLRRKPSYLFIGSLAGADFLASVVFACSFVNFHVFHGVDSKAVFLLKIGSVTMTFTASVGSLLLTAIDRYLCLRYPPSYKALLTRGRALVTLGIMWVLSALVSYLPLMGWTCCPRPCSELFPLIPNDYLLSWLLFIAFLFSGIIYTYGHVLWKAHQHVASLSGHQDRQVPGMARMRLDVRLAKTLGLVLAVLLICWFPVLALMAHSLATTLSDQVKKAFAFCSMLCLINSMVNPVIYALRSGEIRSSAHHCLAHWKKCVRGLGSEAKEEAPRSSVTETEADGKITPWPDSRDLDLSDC

Compound	Ki (Cannabinoid receptor 2 [1]) [pM]	Ki (Cannabinoid receptor 2 [2]) [µM]	Ratio Ki (Homo sapiens)	Ki (Cannabinoid receptor 1 [3]) [µM]	Ratio Ki [4]	other results
CCCCOc1c(OC)ccc2cc(C(=O)NCCc3ccc(N)cc3)c(=O)[nH]c12	22300					IC50 (Cannabinoid receptor 2 [1]): 0.00158 µM
CCCCOc1c(OC)ccc2cc(C(=O)NCCc3cn(CCF)nn3)c(=O)[nH]c12		2.4	> 4	> 10		
CCCCCc1cc2cc(C(=O)NCCc3ccc(F)cc3)c(=O)n(C)c2c(O)c1OC	43				20100	Ki (Cannabinoid receptor 1 [5]): 864 µM
Cc1c(C(=O)NN2CCCCC2)nn(-c2ccc(Cl)cc2Cl)c1-c1ccc(Cl)cc1					32	
COc1ccc2cc(C(=O)NCCc3ccc(F)cc3)c(=O)[nH]c2c1OC		0.005		> 10		
CCCCOc1c(OC)ccc2cc(C(=O)NCc3ccc(F)cc3)c(=O)[nH]c12		0.0028	> 3570	> 10		
CCCCCc1cc2cc(C(=O)NCCc3ccc(F)cc3)c(=O)[nH]c2c(O)c1OC	36				66600	Ki (Cannabinoid receptor 1 [5]): 2400 µM
CCCCCC(C)(C)c1cc(OC)c2c(c1)OC(C)(C)[C@@H]1CCC(C)=C[C@@H]21					170	
CCCCOc1c(OC)ccc2cc(C(=O)NCc3cn(CCF)nn3)c(=O)[nH]c12		0.62	> 16	> 10		
CCCCCCC(C)(C)c1cc(OC)c(C2CCCC(C)(O)C2)c(OC)c1 (centres undefined)	23000				220	Ki (Cannabinoid receptor 1 [5]): 5.05 µM
CCCCOc1c(OC)ccc2cc(C(=O)NCCCF)c(=O)[nH]c12		0.058	> 172	> 10		
COc1ccc2cc(C(=O)NCCF)c(=O)[nH]c2c1OC		> 10	> 1	> 10		
CCCCOc1c(OC)ccc2cc(C(=O)O)c(=O)[nH]c12	32				28300	
COc1ccc2cc(C(=O)NCc3ccc(F)cc3)c(=O)[nH]c2c1OC		> 10	> 1	> 10		
Cc1ccc(Cn2nc(C(=O)N[C@@H]3C(C)(C)[C@@H]4CC[C@@]3(C)C4)cc2-c2ccc(Cl)c(C)c2)cc1					32	
CCCCCc1cc2cc(C(=O)OC)c(=O)[nH]c2c(O)c1OC	14				262000	
COc1ccc2cc(C(=O)NCC(F)c3ccccc3)c(=O)[nH]c2c1OC (centres undefined)		0.022	> 454	> 10		
CCCCCOc1c(OC)ccc2cc(C(=O)NCCN3CCOCC3)c(=O)n(C)c12					11000	
CCCCCOc1c(OC)ccc2cc(C(=O)NCCc3ccncc3)c(=O)[nH]c12	10				20800	
COc1ccc2c(c1)c(CCN1CCOCC1)c(C)n2C(=O)c1cccc(Cl)c1Cl	14000				146	
CCCCOc1c(OC)ccc2cc(C(=O)NCC(F)c3ccccc3)c(=O)[nH]c12 (centres undefined)		0.0008	> 12500	> 10		
CCCOc1c(OC)ccc2cc(C(=O)NCCc3ccc(F)cc3)c(=O)[nH]c12					16000	
CCCCOc1c(OC)c([N+](=O)[O-])cc2cc(C(=O)NCCc3ccc(F)cc3)c(=O)[nH]c12		0.0014	> 7140	> 10		
CCCCOc1c(OC)ccc2cc(C(=O)NCCF)c(=O)[nH]c12		0.486	> 20.5	> 10		
CCCCOc1c(OC)ccc2cc(C(=O)NCCc3ccc(F)cc3)c(=O)[nH]c12		0.0024	> 4170	> 10		

From ChEMBL document CHEMBL1821585, “Fluorinated cannabinoid CB2 receptor ligands: synthesis and in vitro binding characteristics of 2-oxoquinoline derivatives” (Bioorg Med Chem, 2011)
